A short description of series [1]: The chemical half-life by HPLC. The format is ADME. In a few lines:
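10 mM DMSO stocks diluted 100-fold to 100 µM in 100 mM Tris-HCl pH 7.3 with 260 µM ZnCl₂. Remaining parent measured over time by isocratic reverse-phase HPLC (phenyl column, 0.1% TFA with 65-85% methanol, 250-275 nm), using repeat or delayed injections. Half-life from one-phase exponential decay fit, maximum 1 and minimum 0.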

Series [2] has as its system MDA-MB-361. Description: Ratio of the IC50 in thebeta-Gal- and CPG2-expressing cell line. The series is classed as functional, Homo sapiens. In a few lines: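 Degree of activation: IC50 in β-Gal-expressing MDA MB 361 cells divided by IC50 in stCPG2(Q)3-expressing cells. Both IC50s are from sulforhodamine-B regrowth assays after two-stage prodrug exposure, fitted to a log dose-effect sigmoid.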

Substrate in series [3]: O=C(O)CCC[C@H](NC(=O)Nc1cc(F)c(N(CCCl)CCCl)c(F)c1)C(=O)O
The series can be described thus: Michaelis-Menten constant towards carboxypeptidase G2 enzyme. The following applies: Pseudomonas aeruginosa. In a few lines: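 CPG2 (50 mU) with prodrug at 5-50 µM in 5 µM steps, diluted from DMSO concentrates into 100 mM Tris-HCl pH 7.3 with 260 µM ZnCl₂, 37 °C. Remaining prodrug measured by isocratic reverse-phase HPLC (phenyl column, 0.1% TFA/methanol, 250-275 nm) at 0, 5, 10, 15 and 20 min.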

This note sets out measurements from ChEMBL document CHEMBL1149165, “Significant differences in biological parameters between prodrugs cleavable by carboxypeptidase G2 that generate 3,5-difluoro-phenol and -aniline nitrogen mustards in gene-directed enzyme prodrug therapy systems” (J Med Chem, 2004).

Turning to `O=C(O)CCC[C@H](NC(=O)Oc1cc(F)c(N(CCCl)CCCl)c(F)c1)C(=O)O`, in series [1], the half-life was found to be 45 min.
As to `CS(=O)(=O)OCCN(CCCl)c1c(F)cc(OC(=O)N[C@@H](CCCC(=O)O)C(=O)O)cc1F`, in series [2], the Degree of activation was determined as 0.9 fold.

B1: Carboxypeptidase G2 (Pseudomonas aeruginosa (strain ATCC 15692 / PAO1 / 1C / PRS 101 / LMG12228)), Q9I056 (protein)
chain: MHARRLPRLLPLALAFLLSPAAFAADTPAAELLRQAEAERPAYLDTLRQLVAVDSGTGQAEGLGQLSALLAERLQALGAQVRSAPATPSAGDNLVATLDGTGSKRFLLMIHYDTVFAAGSAAKRPFREDAERAYGPGVADAKGGVAMVLHALALLRQQGFRDYGRITVLFNPDEETGSAGSKQLIAELARQQDYVFSYEPPDRDAVTVATNGIDGLLLEVKGRSSHAGSAPEQGRNAILELSHQLLRLKDLGDPAKGTTLNWTLARGGEKRNIIPAEASAEADMRYSDPAESERVLADARKLTGERLVADTEVSLRLDKGRPPLVKNPASQRLAETAQTLYGRIGKRIEPIAMRFGTDAGYAYVPGSDKPAVLETLGVVGAGLHSEAEYLELSSIAPRLYLTVALIRELSAD
Consider B1, for which the Km in series [3] came out at 7.7 µM.

As a reminder, the half-life is how long it takes for the measured level to halve. A higher half-life goes with slow loss. What is called Km is the substrate concentration at which the rate is half of its maximum.
